# Source: ChEMBL document CHEMBL1133516, “Biarylpropylsulfonamides as novel, potent potentiators of 2-amino-3- (5-methyl-3-hydroxyisoxazol-4-yl)- propanoic acid (AMPA) receptors” (J Med Chem, 2000)
# Biological target: Glutamate receptor 4 (Homo sapiens, UniProt P48058)
# Assay: Tested for potentiation towards human iGluR4 receptor expressed in HEK293 cells
# Assay type: functional, cell-based
# In short: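 Human GluR4 flip, stably homomerically expressed in HEK-293 cells. Cells loaded 60 min with 20 µM Fluo3-AM in HEPES buffer (138 mM NaCl, 5 mM CaCl2, 10 mM glucose, pH 7.1-7.3), then washed. Calcium-influx fluorescence read after 100 µM L-glutamate with compound at various concentrations. Responses expressed as % of 100 µM cyclothiazide; EC50 ± SEM calculated.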
# Glutamate receptor 4, sequence (P48058 whole entry): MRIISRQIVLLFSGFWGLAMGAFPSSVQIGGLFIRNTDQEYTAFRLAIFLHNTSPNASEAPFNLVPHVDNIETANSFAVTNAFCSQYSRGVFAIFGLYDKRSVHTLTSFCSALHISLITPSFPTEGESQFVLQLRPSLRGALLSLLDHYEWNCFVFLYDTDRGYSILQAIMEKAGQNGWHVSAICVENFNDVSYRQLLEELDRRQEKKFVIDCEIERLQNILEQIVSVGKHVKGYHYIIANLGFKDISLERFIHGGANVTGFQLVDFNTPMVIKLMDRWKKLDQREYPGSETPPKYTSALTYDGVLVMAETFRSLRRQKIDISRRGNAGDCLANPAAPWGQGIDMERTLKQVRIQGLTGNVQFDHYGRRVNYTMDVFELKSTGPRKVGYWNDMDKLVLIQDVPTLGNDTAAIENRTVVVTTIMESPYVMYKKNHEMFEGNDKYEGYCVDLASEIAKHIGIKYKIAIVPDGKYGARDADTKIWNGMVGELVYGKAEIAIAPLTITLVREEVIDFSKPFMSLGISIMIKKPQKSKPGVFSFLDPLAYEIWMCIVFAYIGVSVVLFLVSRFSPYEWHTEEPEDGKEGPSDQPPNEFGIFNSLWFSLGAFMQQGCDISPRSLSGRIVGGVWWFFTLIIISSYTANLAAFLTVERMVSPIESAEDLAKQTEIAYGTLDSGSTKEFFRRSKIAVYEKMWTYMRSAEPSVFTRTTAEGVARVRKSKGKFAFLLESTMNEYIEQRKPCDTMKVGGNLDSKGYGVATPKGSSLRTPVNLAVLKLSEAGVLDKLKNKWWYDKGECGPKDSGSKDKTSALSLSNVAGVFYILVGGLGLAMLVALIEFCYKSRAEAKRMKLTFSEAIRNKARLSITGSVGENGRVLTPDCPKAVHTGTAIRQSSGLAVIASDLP
row,Compound,EC50 [µM]
1,CCCS(=O)(=O)NCC(C)c1ccc(-c2ccccc2F)cc1 (centres undefined),23.8
2,CC(CNS(=O)(=O)N(C)C)c1ccc(-c2ccccc2F)cc1 (centres undefined),4
3,CC(CNS(=O)(=O)C(C)C)c1ccc(-c2ccc(Cl)cc2)cc1 (centres undefined),> 3
4,CCCCS(=O)(=O)NCC(C)c1ccc(-c2ccccc2F)cc1 (centres undefined),> 100
5,CC(CNS(=O)(=O)Cc1ccccc1)c1ccc(-c2ccccc2F)cc1 (centres undefined),> 100
6,CC(CNS(=O)(=O)C(C)C)c1ccc(-c2ccc(N)cc2)cc1 (centres undefined),0.13
7,CC(CNS(=O)(=O)C(C)C)c1ccc(C(C)(C)C)cc1 (centres undefined),1.2
8,CC(C)S(=O)(=O)NCC(CCc1ccccc1)c1ccc(C(C)(C)C)cc1 (centres undefined),> 100
9,CC(CNS(=O)(=O)C(F)(F)F)c1ccc(-c2ccccc2F)cc1 (centres undefined),32.9
10,CCC(CNS(=O)(=O)C(C)C)c1ccc(C(C)(C)C)cc1 (centres undefined),2
11,CC(CNS(=O)(=O)C(C)C)c1ccc(-c2ccc(C(=O)O)cc2)cc1 (centres undefined),1.4
12,CC(C)S(=O)(=O)NCCc1ccc(-c2ccccc2F)cc1,7.2
13,CCCC(CNS(=O)(=O)C(C)C)c1ccc(C(C)(C)C)cc1 (centres undefined),27.9
14,CC(CNS(=O)(=O)C(C)C)c1ccc(-c2ccccc2)cc1 (centres undefined),1
15,CC(CNS(C)(=O)=O)c1ccc(-c2ccsc2)cc1 (centres undefined),4.5
16,CC(CNS(=O)(=O)c1ccccc1)c1ccc(-c2ccccc2F)cc1 (centres undefined),62.5
17,CC(CNS(=O)(=O)C(C)C)c1ccc(-c2ccc(C(F)(F)F)cc2)cc1 (centres undefined),> 3
18,CC(CNS(=O)(=O)C(C)C)c1ccc(-c2ccsc2)cc1 (centres undefined),0.66
19,CCS(=O)(=O)NCC(C)c1ccc(-c2ccccc2F)cc1 (centres undefined),5.4
20,CC(CNS(C)(=O)=O)c1ccc(-c2ccccc2F)cc1 (centres undefined),19.6
21,CC(C)S(=O)(=O)NCCc1ccc(C(C)(C)C)cc1,12.8
22,CC(CN)c1ccc(-c2ccccc2F)cc1 (centres undefined),> 100
23,CC(CNS(=O)(=O)C(C)C)c1ccc(-c2ccccc2F)cc1 (centres undefined),4.4
24,CC(C)S(=O)(=O)NCC(Cc1ccccc1)c1ccc(C(C)(C)C)cc1 (centres undefined),> 100
25,Cc1ccc(-c2ccc(C(C)CNS(=O)(=O)C(C)C)cc2)cc1 (centres undefined),0.27
26,CC(CNS(=O)(=O)C(C)C)c1ccc(-c2ccc(C=O)cc2)cc1 (centres undefined),0.25
27,CC(CNS(=O)(=O)C(C)C)c1ccc(-c2ccc(C#N)cc2)cc1 (centres undefined),0.29
28,O=C(c1ccc2nccnc2c1)N1CCCCC1 [CX516],> 1000
29,NS(=O)(=O)c1cc2c(cc1Cl)NC(C1CC3C=CC1C3)NS2(=O)=O (centres undefined) [CYCLOTHIAZIDE],3.8
